Source: ChEMBL document CHEMBL5120974, “Antitubercular Activity of Novel 2-(Quinoline-4-yloxy)acetamides with Improved Drug-Like Properties” (ACS Med Chem Lett, 2022)
In brackets after ≈: the same amount, converted by molar mass.

Experiments:
[1] = test system: Mycobacterium tuberculosis; assay: Antitubercular activity against Mycobacterium tuberculosis H37Rv assessed as bacterial growth inhibition incubated for 7 days by resazurin assay; type: functional; conditions: 168 h, time 7 day
[2] = test system: Mycobacterium tuberculosis; assay: Antitubercular activity against Mycobacterium tuberculosis H37Rv infected in mouse RAW 264.7 cells assessed as reduction on bacterial colony growth at 2.5 uM incubated for 2 to 3 weeks; type: functional; conditions: time 2-3 weeks
How it was run: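 Mtb growth inside macrophages (in vitro infection model) was tested with compounds at 2.5 μM; the untreated control got 0.5% DMSO vehicle. Read-out was log₁₀ CFU/well, given as mean ± standard deviation and compared with the untreated group by Dunnett post-test (P < 0.05).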

[3] = Selectivity index, ratio of CC50 for cytotoxicity against human HepG2 cells to MIC for antitubercular activity against Mycobacterium tuberculosis H37Rv; type: toxicity, cell-based
How it was run: (§1)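 SI = CC₅₀/MIC, with the MIC taken against H37Rv. CC₅₀ is the concentration that cuts cell viability by 50%, from cells exposed for 72 h. Viability was read by both MTT (mitochondrial activity) and neutral red uptake (lysosomal integrity).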

[4] = Cytotoxicity against African green monkey Vero cells assessed as reduction in cell viability incubated for 72 hrs by MTT assay; type: toxicity, cell-based; conditions: chlorocebus sabaeus
How it was run: (§2)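 HepG2 and Vero cells were exposed to compound for 72 h, with viability read by MTT (mitochondrial activity) and neutral red uptake (lysosomal integrity). CC₅₀ is the concentration reducing cell viability by 50%.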

[5] = Selectivity index, ratio of CC50 for cytotoxicity against African green monkey Vero cells to MIC for antitubercular activity against Mycobacterium tuberculosis H37Rv; type: toxicity, cell-based; how it was run: as §1
HepG2 = assay: Cytotoxicity against human HepG2 cells assessed as reduction in cell viability incubated for 72 hrs by MTT assay; type: functional; how it was run: as §2
[6] = Solubility of the compound in PBS at pH 7.4 incubated for 4 hrs by liquid chromatography; type: physicochemical; conditions: PBS pH 7.4, pH 7.4
[7] = Metabolic stability in rat liver microsomes assessed as half life measured upto 30 min by HPLC-MS/MS analysis; type: ADME, Microsome
[8] = Clearance in mouse plasma at 25 mg/kg,iv by HPLC analysis; type: ADME, organism-based
How it was run: (§3)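 Mouse pharmacokinetics after a single intravenous dose of 25 mg/kg (61.6 μmol/kg) or an oral dose of 121.6 mg/kg (300 μmol/kg). Plasma drug concentrations were quantified over time, including a 24 h sample after oral dosing. Oral bioavailability was estimated by comparing the two routes.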

[9] = Volume of distribution at steady state in mouse plasma at 121.6 mg/kg,po by HPLC analysis; type: ADME, organism-based; conditions: in vivo; how it was run: as §3
[10] = Chemical stability of the compound in pH 7.4 PBS assessed as remaining product at 10 uM incubated for 24 hrs by HPLC-MS/MS analysis; type: physicochemical; conditions: PBS pH 7.4, pH 7.4, read-out: Stability
How it was run: (§4)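 Compound incubated 24 h at 37 °C in 0.1 M HCl (pH 1.2), PBS (pH 7.4) or 0.1 M NH₄HCO₃ (pH 9.1). Result is reported as percentage of compound remaining after incubation.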

[11] = Volume of distribution at steady state in mouse plasma at 25 mg/kg,iv by HPLC analysis; type: ADME, organism-based; conditions: read-out: Vdss; how it was run: as §3
[12] = Absorption rate constant in mouse plasma at 121.6 mg/kg,po by HPLC analysis; type: ADME, organism-based; conditions: in vivo; how it was run: as §3
[13] = Plasma concentration in mouse plasma at 121.6 mg/kg,po measured after 24 hrs by HPLC analysis; type: ADME, organism-based; how it was run: as §3
[14] = Oral bioavailability in mouse plasma at 121.6 mg/kg by HPLC analysis; type: ADME, organism-based; how it was run: as §3
[15] = Terminal half life in mouse plasma at 121.6 mg/kg,po by HPLC analysis; type: ADME, organism-based; conditions: read-out: beta t1/2; how it was run: as §3
[16] = Permeability of the compound at 10 uM measured after 5 hrs by PAMPA based HPLC-MS/MS analysis; type: ADME; conditions: read-out: permeability
[17] = Apparent oral volume of distribution in mouse plasma at 121.6 mg/kg,po by HPLC analysis; type: ADME, organism-based; how it was run: as §3
[18] = Clearance in mouse plasma at 121.6 mg/kg,po by HPLC analysis; type: ADME, organism-based; how it was run: as §3
[19] = Cmax in mouse plasma at 121.6 mg/kg,po by HPLC analysis; type: ADME, organism-based; parameters: dose 121.6 mg/kg, route po; how it was run: as §3
[20] = Inter-compartmental clearance in mouse plasma at 25 mg/kg,iv by HPLC analysis; type: ADME, organism-based; conditions: in vivo; how it was run: as §3
[21] = Terminal half life in mouse plasma at 25 mg/kg,iv by HPLC analysis; type: ADME, organism-based; conditions: read-out: beta t1/2; how it was run: as §3
[22] = Apparent oral clearance in mouse plasma at 121.6 mg/kg,po by HPLC analysis; type: ADME, organism-based; how it was run: as §3
[23] = Solubility of the compound in HCl at pH 1.2 incubated for 4 hrs by liquid chromatography; type: physicochemical; conditions: HCl pH 1.2, pH 1.2
[24] = Metabolic stability in rat liver microsomes assessed as intrinsic clearance measured upto 30 min by HPLC-MS/MS analysis; type: ADME, Microsome; conditions: read-out: CLH
[25] = Chemical stability of the compound in pH 9.1 NH4HCO3 assessed as remaining product at 10 uM incubated for 24 hrs by HPLC-MS/MS analysis; type: physicochemical; conditions: NH4HCO3 pH 9.1, pH 9.1, read-out: Stability; how it was run: as §4
[26] = Chemical stability of the compound in pH 1.2 HCL assessed as remaining product at 10 uM incubated for 24 hrs by HPLC-MS/MS analysis; type: physicochemical; conditions: HCl pH 1.2, pH 1.2, read-out: Stability; how it was run: as §4

SMILES: O=C(COc1cc(C(F)(F)F)nc2ccc(Br)cc12)Nc1ccc(N2CCCCC2)cc1
- MIC [1]: 78.7 µM (≈ 40 µg/mL)

SMILES: COc1ccc2nc(C)cc(OCC(=O)Nc3ccc(N4CCSCC4)cc3)c2c1
- MIC [1]: 0.37 µM (≈ 0.157 µg/mL)

SMILES: CCc1cc(OCC(=O)Nc2ccc(N3CCCCC3)cc2)c2cc(OC)ccc2n1
- Activity [2]: 4.13 log10CFU
- selectivity ratio [3]: > 105
- CC50 at 72 h [4]: > 20 µM
- MIC [1]: 0.19 µM (≈ 0.0797 µg/mL)
- selectivity ratio [5]: > 105
- CC50 (HepG2): > 20 µM

SMILES: COc1ccc2nc(C)cc(OCC(=O)N[C@@H]3C[C@@H]4C[C@H]([C@H]3C)C4(C)C)c2c1
- MIC [1]: 26.1 µM (≈ 9.98 µg/mL)

SMILES: COc1ccc2nc(C)cc(OCC(=O)NCC3CCCCC3)c2c1
- MIC [1]: 7.3 µM (≈ 2.5 µg/mL)

SMILES: Cc1cc(OCC(=O)Nc2ccc(N3CCCCC3)cc2)c2cc(Br)ccc2n1
- MIC [1]: 0.68 µM (≈ 0.309 µg/mL)

SMILES: COc1ccc2nc(C)cc(OCC(=O)N[C@H](C)C3CCCCC3)c2c1
- MIC [1]: > 14 µM

SMILES: CO[C@H]1/C=C/O[C@@]2(C)Oc3c(C)c(O)c4c(O)c(c(/C=N/N5CCN(C)CC5)c(O)c4c3C2=O)NC(=O)/C(C)=C\C=C\[C@H](C)[C@H](O)[C@@H](C)[C@@H](O)[C@@H](C)[C@H](OC(C)=O)[C@@H]1C [RIFAMPIN]
- MIC [1]: 0.05 µM (≈ 0.0411 µg/mL)

SMILES: COc1ccc2nc(C)cc(OCC(=O)Nc3ccccc3OC)c2c1
- MIC [1]: 0.44 µM (≈ 0.155 µg/mL)

SMILES: CCCc1ccc(NC(=O)COc2cc(C)nc3ccc(OC)cc23)cc1
- MIC [1]: 0.05 µM (≈ 0.0182 µg/mL)

SMILES: COc1ccc2nc(C)cc(OCC(=O)NC3CCC3)c2c1
- MIC [1]: 33.3 µM (≈ 10 µg/mL)

SMILES: COc1ccc2nc(C)cc(OCC(=O)N[C@@H](C)C3CCCCC3)c2c1
- MIC [1]: > 14 µM

SMILES: Cc1cc(OCC(=O)Nc2ccc(N3CCCCC3)cc2)c2cc(Cl)ccc2n1
- MIC [1]: 0.75 µM (≈ 0.307 µg/mL)

SMILES: NNC(=O)c1ccncc1 [ISONIAZID]
- MIC [1]: 2.3 µM (≈ 0.315 µg/mL)

SMILES: COc1ccc2nc(C)cc(OCC(=O)NC3CCCCCC3)c2c1
- MIC [1]: 3.7 µM (≈ 1.27 µg/mL)

SMILES: COc1ccc2nc(C)cc(OCC(=O)NC3C4CC5CC(C4)CC3C5)c2c1 (centres undefined)
- MIC [1]: 6.6 µM (≈ 2.51 µg/mL)

SMILES: COc1ccc2nc(C)cc(OCC(=O)N[C@H]3C[C@H]4C[C@@H]([C@@H]3C)C4(C)C)c2c1
- MIC [1]: 3.3 µM (≈ 1.26 µg/mL)

SMILES: O=C(COc1cc(C(F)(F)F)nc2ccc(Cl)cc12)Nc1ccc(N2CCCCC2)cc1
- MIC [1]: 86.2 µM (≈ 40 µg/mL)

SMILES: COc1ccc2nc(C)cc(OCC(=O)Nc3ccc(N4CCCCC4)cc3)c2c1
- Activity [2]: 4.13 log10CFU
- selectivity ratio [3]: > 222
- CC50 at 72 h [4]: > 20 µM
- solubility at 4 h [6]: 31.4 µM (≈ 12.7 µg/mL)
- MIC [1]: 0.09 µM (≈ 0.0365 µg/mL)
- half-life [7]: 2.93 h
- clearance [8]: 1.47 mL/min/kg
- selectivity ratio [5]: > 222
- Vdss [9]: 0.234 L/kg
- remaining at 24 h, 10 µM [10]: 100%
- Vd [11]: 0.304 L/kg
- Ka [12]: 3.01 h⁻¹
- concentration at 24 h [13]: 1140 ng/mL
- bioavailability [14]: 51%
- half-life [15]: 1.72 h
- Papp at 5 h, 10 µM [16]: 4.5 ×10⁻⁶ cm/s
- CC50 (HepG2): > 20 µM
- Vd/F [17]: 0.46 L/kg
- CL/F [18]: 1.92 mL/min/kg
- Cmax [19]: 8300 ng/mL
- CL [20]: 5.65 mL/min/kg
- half-life [21]: 2.27 h
- CL/F [22]: 3.77 mL/min/kg
- solubility at 4 h [23]: > 2500 µM
- CLint scaled [24]: 7.5 mL/min/kg
- remaining at 24 h, 10 µM [25]: 62.1%
- remaining at 24 h, 10 µM [26]: 58.3%

SMILES: COc1ccc2nc(C)cc(OCC(=O)NC3CCCCC3)c2c1
- MIC [1]: 7.6 µM (≈ 2.5 µg/mL)

SMILES: COc1ccc2nc(C)cc(OCC(=O)NC3CCCCC3C)c2c1 (centres undefined)
- MIC [1]: 14.6 µM (≈ 5 µg/mL)

SMILES: COc1ccc2nc(C)cc(OCC(=O)Nc3ccc(N4CCOCC4)cc3)c2c1
- MIC [1]: 3.1 µM (≈ 1.26 µg/mL)

SMILES: COc1ccc2nc(C)cc(OCC(=O)Nc3ccc4ccccc4c3)c2c1
- MIC [1]: 0.05 µM (≈ 0.0186 µg/mL)

SMILES: COc1ccc2nc(C(F)(F)F)cc(OCC(=O)Nc3ccc(N4CCCCC4)cc3)c2c1
- MIC [1]: 0.17 µM (≈ 0.0781 µg/mL)

SMILES: CCc1cc(OCC(=O)Nc2ccc(N3CCCCC3)cc2)c2cc(Br)ccc2n1
- MIC [1]: 0.34 µM (≈ 0.159 µg/mL)

SMILES: CCc1cc(OCC(=O)Nc2ccc(N3CCCCC3)cc2)c2cc(Cl)ccc2n1
- MIC [1]: 0.37 µM (≈ 0.157 µg/mL)

SMILES: COc1ccc2nc(C)cc(OCC(=O)NC3CCC(C)CC3)c2c1 (centres undefined)
- MIC [1]: 7.3 µM (≈ 2.5 µg/mL)

SMILES: COc1ccc2nc(C)cc(OCC(=O)NC3CCCC3)c2c1
- MIC [1]: 15.9 µM (≈ 5 µg/mL)
